Hck Nef HTS = inhibitors of human Hck kinase activated by Nef | Recombinant Hck-YEEI plus Nef, Z-Lyte FRET kinase assay | inhibition, % at 20 µM | 0.68% of 220,000 active | AID 463187;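 active = Hck-Nef kinase inhibition above about 50%, limit read from the data; inactive = inhibition below that limit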;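 note: 0% = DMSO with Hck plus Nef and 100% = Hck alone without Nef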
Target sequence (P08631 whole entry, looked up): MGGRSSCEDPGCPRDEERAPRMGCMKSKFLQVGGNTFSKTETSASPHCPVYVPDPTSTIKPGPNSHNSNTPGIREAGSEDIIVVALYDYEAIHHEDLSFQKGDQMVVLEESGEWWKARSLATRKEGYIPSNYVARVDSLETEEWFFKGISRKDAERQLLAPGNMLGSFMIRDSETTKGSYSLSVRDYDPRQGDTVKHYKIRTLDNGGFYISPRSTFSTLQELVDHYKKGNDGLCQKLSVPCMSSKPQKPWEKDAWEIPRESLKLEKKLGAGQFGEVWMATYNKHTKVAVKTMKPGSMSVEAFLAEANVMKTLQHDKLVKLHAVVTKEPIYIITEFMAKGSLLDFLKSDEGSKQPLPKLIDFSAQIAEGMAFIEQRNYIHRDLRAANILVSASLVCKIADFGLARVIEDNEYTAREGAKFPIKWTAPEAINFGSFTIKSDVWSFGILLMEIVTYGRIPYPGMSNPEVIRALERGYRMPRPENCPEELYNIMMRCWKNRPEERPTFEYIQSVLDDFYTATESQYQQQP
PERK inh = blocks human PERK kinase. Q9NZJ5. CHO PERK-DD fusion, SEAP luminescence translation reporter. inhibition, % at 5.6 µM. 0.17% of 220,000 active. AID 1416;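 active = inhibition above the mean inhibition of all tested compounds plus 3 SD, set separately per screening campaign, cut at about 2.9% in these data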;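 note: PERK kinase domain activated by AP20187 dimerizer at 100 nM; 0% = DMSO with dimerizer and 100% = rapamycin at 8.4 µM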
RanGTP-Impb inh = inhibitors of RanGTP-importin-beta interaction, primary screen, biochemical, FRET, CFP-Ran, YFP-importin-beta, homogeneous | cell-free CFP-Ran/YFP-importin-beta FRET ratio | inhibition, % (concentration not given with the values) | 1.1% of 300,000 active;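 active = more than half of the replicate wells show a fall in the fluorescence ratio signal beyond about 16%, limit read from the data, passing the limit was not always enough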;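 note: 0% = DMSO wells and 100% = Ran loaded with GDP instead of GTP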
eIF4E-4G inh = blocks eIF4E binding to eIF4G; P63073+Q04637; TR-FRET eIF4E-eIF4GI(517-606) binding, 2 h; inhibition, % at 21.7 µM; 0.37% of 220,000 active; AID 782;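 active = inhibition above about 30%, limit read from the data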;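 note: 0% = full FRET control wells and 100% = background wells lacking eIF4GI fragment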
Runt-SMMHC FRET = Runt domain-CBFb-SMMHC interaction inhibition; Q01196+Q13951; Cerulean-Runt/Venus-CBFb-SMMHC FRET ratio 530/480, 1 h; inhibition, % at 20 µM; 0.74% of 220,000 active; AID 1434;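 active = mean inhibition across duplicate retests at 20 µM reaching about 50%, limit read from the data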;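 note: 0% = DMSO wells and 100% = wells with excess untagged CBFb-SMMHC; inhibitors lower the FRET ratio by blocking Runt binding to CBFb-SMMHC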
Runt-CBFb FRET = Runt domain-CBFb interaction inhibition; Q01196+Q13951; inhibition, % at 20 µM; 0.46% of 220,000 active; Cerulean-Runt/Venus-CBFb FRET ratio 530/480, 1 h; AID 1496;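 active = inhibition over about 50% at 20 µM in the single-dose screen, limit read from the data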;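 note: 0% = DMSO wells and 100% = excess unlabeled CBFb competitor control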
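Schedule: protein complex preformed 1 h, compound exposure 1 h, room temperature, dark; test system: Cerulean-labeled Runt domain protein; amount: 100 nM per protein; buffer or medium: Tris 50 mM pH 7.5, KCl, K2SO4, 0.01% BSA; read-out: loss of energy transfer signal; detection: FRET fluorescence; controls: 5 µM unlabeled CBFb as full-inhibition high control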
Hck Nef conf = confirmation of Hck-Nef kinase inhibitors | shares compounds with Hck Nef HTS | Recombinant Hck-YEEI:Nef, Z-Lyte FRET kinase assay | calls only at 10 µM | 28% of 1,300 active | AID 463188;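 active = average inhibition of at least 50%, with Z-scores no higher than 3 in both the phospho-tyrosine peptide and fluorescence counterscreens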
Numbers without * were called inactive; i = inactive; ? = inconclusive; nt = no result given; + = active, no number. Hits are enriched below; roughly 2.2% of the tested compounds scored in any of these assays.

SMILES	Hck Nef HTS	PERK inh	RanGTP-Impb inh	eIF4E-4G inh	Runt-SMMHC FRET	Runt-CBFb FRET	Hck Nef conf
CC1(C)CC(=O)C2=C(C1)N(CCN1CCOCC1)C1=C(C(=O)CC(C)(C)C1)C2c1cccc(Cl)c1	44	0	111*	0	-21	nt	nt
COc1ccc2nc(C)cc(SCC(=O)N/N=C/c3cccc4ccccc34)c2c1	91*	-1	3	-29	-11	-4	i
O=C1CCN=C(Nc2ccc(F)cc2)N1Cc1ccccc1	-1	-1	0	-7	-7	2	nt
NC(=O)CCC(NS(=O)(=O)c1ccc(Cl)cc1)C(=O)NCC1CCCCC1 (stereo not drawn)	nt	nt	-2	nt	nt	nt	nt
Cc1nc2ccc(NC(=O)c3cc(S(=O)(=O)N(C)c4ccccc4)ccc3Cl)cc2s1	52*	-1	0	-1	-7	-5	+
CCC(=O)Oc1ccc2c(C)cc(=O)oc2c1C	54*	1	2	0	20	11	i
O=C(NN1C(=O)/C(=C/C=C/c2ccco2)SC1=S)c1ccccc1O	83*	1	-1	36*	-6	27	+
Cc1ccc(NC(=O)Nc2ccon2)cc1Cl	nt	nt	2	nt	nt	nt	nt
CN(C(=O)COC(=O)C1CCN(S(=O)(=O)c2ccc3c(c2)OCCO3)CC1)c1ccccc1	nt	nt	2	nt	nt	nt	nt
COc1ccc(C2CC(c3ccc(Cl)cc3Cl)n3nc(N)nc3N2)cc1 (stereo not drawn)	7	0	4	-3	-7	nt	nt
Cc1ccc(S(=O)(=O)NC(C(=O)Oc2ccc3c(C)c(Cl)c(=O)oc3c2)c2ccccc2)cc1 (stereo not drawn)	88*	0	72*	-2	59*	64*	nt
O=C(O)c1ccc(CS(=O)c2cccc(C(F)(F)F)c2)o1 (stereo not drawn)	1	3.7*	-2	0	-4	nt	nt
COc1ccc(NC(=O)/C(C#N)=C/c2cccnc2)c(OC)c1	nt	nt	1	nt	nt	nt	nt
COc1ccc(OC)c(/C=N/NC(=O)CC(=O)NCc2ccccc2)c1	56*	0	0	3	0	-2	i
O=c1cc(NCc2ccccc2)nc2n1CCCS2	3	-1	20*	-1	1	-4	nt
Cc1ccsc1/C=N/Nc1ncnc2nc[nH]c12	76*	0	-3	0	-5	2	+
Cc1ccc(-c2nc3c(c(=O)[nH]c(=O)n3Cc3ccccc3)n2C)s1	58*	-1	?	11	-15	-5	i
NC(=O)CC(NC(=O)Cc1cccc2ccccc12)c1ccc(NCCOc2ccccc2)c([N+](=O)[O-])c1 (stereo not drawn)	53*	nt	-1	-2	-9	-3	i
CCOc1ccc(-c2ccc(C=O)o2)c([N+](=O)[O-])c1	100*	1	3	5	1	6	i
NC(=S)c1cc2cc(Br)ccc2oc1=O	-1	1	3	-1	-7	nt	nt
N#Cc1c(-c2ccncc2)c2c([nH]c1=O)-c1ccccc1OC2	70*	1	56*	1	nt	11	i
Cc1cccn2c(=O)c3cc(C#N)c(=N)n(Cc4cccnc4)c3nc12	3	-2	nt	nt	nt	nt	nt
COCCCNC(=O)C(C#N)c1nc2ccccc2nc1N1CCN(Cc2ccccc2)CC1 (stereo not drawn)	-17	-1	?	3	24	24	nt
O=C(O)C1CCCCC1C(=O)Nc1ccc2c(c1)OCCO2 (stereo not drawn)	1	2	-2	6	1	3	nt
O=C(Nc1ccc(Oc2c(F)c(F)c(F)c(F)c2F)cc1)OC1CCN2Cc3ccccc3N=C12 (stereo not drawn)	17	1	-1	-15	-5	1	nt
SMILES	Hck Nef HTS	PERK inh	RanGTP-Impb inh	eIF4E-4G inh	Runt-SMMHC FRET	Runt-CBFb FRET	Hck Nef conf
COC(=O)c1sc2ncccc2c1OCc1c(Cl)cccc1Cl	55*	0	?	6	-1	0	i
CCOC(=O)c1c(NC(=O)C2COc3ccccc3O2)sc2c1CCN(Cc1ccccc1)C2 (stereo not drawn)	3	-1	90*	9	48	49	nt
COc1ccc(CCNC(=O)Cc2cc(OC)c(OC)cc2[N+](=O)[O-])cc1OC	1	0	3	-2	0	-2	nt
O=C(Nc1cnn(C23CC4CC(CC(C4)C2)C3)c1)c1cnn2c(C(F)(F)F)cc(-c3ccco3)nc12	81*	-2	?	7	-7	-6	+
O=C(CNC(=O)c1ccc(S(=O)(=O)N2CCCC2)cc1)N/N=C/c1ccc(F)cc1	24	0	-1	-2	1	-2	nt
O=C1CN(C(=O)CSc2nncn2-c2ccccc2)c2ccccc2N1	1	0	6	-15	1	-3	nt
CC(=O)N/C(=C/c1ccc(OS(=O)(=O)c2ccc(C)cc2)cc1)C(=O)NCCCO	9	2	0	-3	-2	1	nt
O=C(c1ccccc1-n1cccn1)N1CCc2c([nH]c3ccccc23)C1c1ccccn1 (stereo not drawn)	0	0	2	-4	5	-2	nt
CCOC(=O)C1=C(C)Nc2ccc(C)cc2S1	0	0	?	-2	4	1	nt
Oc1ccc(Cl)cc1N=Cc1sc2ccccc2c1Cl	1	0	?	2	17	nt	nt
Cn1c(SCC(=O)NCc2ccc3c(c2)OCO3)nnc1-c1cccs1	5	0	0	-11	0	0	nt
CCCCn1c(NC(=O)c2ccccc2)c(C#N)c2nc3ccccc3nc21	21	1	nt	-17	26	6	nt
O=C1C=CC(O)(c2cc(=O)c3c(O)cc(O)cc3o2)C=C1	53*	0	7	6	6	9	i
COc1cc(-n2c(N)c(C(=O)NCc3ccco3)c3nc4ccccc4nc32)cc(OC)c1OC	3	0	12	3	-7	4	nt
O=C(OCC(=O)N1CCN(C(=O)c2ccco2)CC1)c1cc(-c2ccc(Cl)c(Cl)c2Cl)nc2ccccc12	50*	-1	4	-31	-7	-16	+
COc1ccc2[nH]c(O)c(N=NC(=O)Cc3cccs3)c2c1	51*	1	0	-2	-2	-3	i
COc1cccc(N2CCN(C(=S)Nc3cc(C)cc(C)c3)CC2)c1	-6	1	0	-2	-11	-2	nt
COc1cc(NC(=O)c2cccs2)c(C(=O)OCC(=O)NC(=O)NCc2ccccc2)cc1OC	68*	-1	-1	-31	-1	4	i
COc1cc(-c2nc(-c3ccc(NC(=O)c4ccc5c(c4)OCO5)cc3)no2)cc(OC)c1OC	84*	0	6	-2	-1	-1	+
COc1ccc(OC)c(-n2c(N)c(C(=O)NCC3CCCO3)c3nc4ccccc4nc32)c1 (stereo not drawn)	29	-1	11	0	34	15	nt
Cc1ccc(NS(=O)(=O)c2ccc(C(=O)N3CCN(c4ccccn4)CC3)cc2)cc1	80*	-1	-3	-9	-8	-2	i
C(=N\Nc1ncnc2nc[nH]c12)/c1cccs1	82*	0	-6	-1	1	1	+
